Square brackets hold non-standard residues; d marks the D form. Peptide text beside a SMILES is read from it. Tic = O=C(O)[C@@H]1Cc2ccccc2CN1
Assays:
Rattus norvegicus [1] = test: Antithrombotic activity in Wistar rat assessed as wet thrombus weight at 5 nmol/kg; assay type: functional
How it was run: (§1)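 Dose series (5 µmol/kg, 500 nmol/kg, 50 nmol/kg, 5 nmol/kg) given by intravenous injection to male Wistar rats (250–300 g) in an arteriovenous cannula model containing a weighed 6 cm thread. Anesthesia was pentobarbital sodium (80.0 mg/kg ip) with NS vehicle. Wet thrombus weight is given as mean ± SD, n = 12.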

Rattus norvegicus [2] = test: Antithrombotic activity in Wistar rat assessed as wet thrombus weight at 50 nmol/kg; assay type: functional; how it was run: as §1
Platelet [3] = test: Inhibition of adenosine diphosphate-induced platelet aggregation in pig blood; assay type: functional, cell-based; details: Sus scrofa
How it was run: (§2)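 Pig blood was spun at 1000g for 10 min to give PRP and at 1500g for 10 min to give PPP. PRP was adjusted to 2 × 10^8 platelets/ml with autologous PPP. The sample was preincubated with test agent or NS. Agonist final concentrations, each in NS: ADP 10 µM, AA 350 µM, PAF 0.1 µM, thrombin 0.1 U/ml. Optical aggregometry ran 5 min at 37 °C. Peak height gave maximal aggregation; % inhibition versus NS gave IC50.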

Platelet [4] = test: Inhibition of thrombin-induced platelet aggregation in pig blood; assay type: functional, cell-based; details: Sus scrofa; how it was run: as §2
Platelet [5] = test: Inhibition of platelet-activating factor-induced platelet aggregation in pig blood; assay type: functional, cell-based; details: Sus scrofa; how it was run: as §2
Platelet [6] = test: Inhibition of arachidonic acid-induced platelet aggregation in pig blood; assay type: functional, cell-based; details: Sus scrofa; how it was run: as §2
Rattus norvegicus [7] = test: Antithrombotic activity in Wistar rat assessed as wet thrombus weight at 5 umol/kg; assay type: functional
How it was run: (§3)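 Male Wistar rats (250–300 g) got the test agent orally, dissolved in NS and kept on ice; NS served as vehicle. After 45 min, rats were anesthetized with pentobarbital sodium (80.0 mg/kg ip). An extracorporeal carotid artery–jugular vein polyethylene cannula holding a weighed 6 cm thread was placed, and the wet thrombus weight on the thread was recorded.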

Rattus norvegicus [8] = test: Antithrombotic activity in Wistar rat assessed as wet thrombus weight at 500 nmol/kg; assay type: functional; how it was run: as §1
Rattus norvegicus [9] = test: Antithrombotic activity in Wistar rat assessed as wet thrombus weight at 110 x 5 umol/kg; assay type: functional; how it was run: as §3
Rattus norvegicus [10] = test: Antithrombotic activity in Wistar rat assessed as wet thrombus weight at 22 x 5 umol/kg; assay type: functional; how it was run: as §3
Rattus norvegicus [11] = test: Antithrombotic activity in Wistar rat assessed as wet thrombus weight at 15 umol/kg; assay type: functional; how it was run: as §3

SMILES | Activity (Rattus norvegicus [1]) [mg] | Activity (Rattus norvegicus [2]) [mg] | IC50 (Platelet [3]) [nM] | IC50 (Platelet [4]) [nM] | IC50 (Platelet [5]) [nM] | IC50 (Platelet [6]) [nM] | Activity (Rattus norvegicus [7]) [mg] | Activity (Rattus norvegicus [8]) [mg] | Activity (Rattus norvegicus [9]) [mg] | Activity (Rattus norvegicus [10]) [mg] | Activity (Rattus norvegicus [11]) [mg]
N[C@@H](CO)C(=O)N1Cc2ccccc2C[C@H]1C(=O)O (H-Ser-[Tic]-OH) | 28.58 | 22.54 | 103 | 498 | 267 | 215 | 18 | 18.31 |  |  | 
C[C@@H](O)[C@H](N)C(=O)N1Cc2ccccc2C[C@H]1C(=O)O (H-Thr-[Tic]-OH) |  |  | 240 | 879 | 404 | 535 | 20.73 |  |  |  | 
O=C(O)[C@@H]1Cc2ccccc2CN1C(=O)[C@@H]1CCCN1 (H-Pro-[Tic]-OH) |  |  | 373 | 590 | 507 | 382 | 21.09 |  |  |  | 
CC(=O)Oc1ccccc1C(=O)O [ASPIRIN] |  |  |  |  |  |  |  |  | 13.22 | 27.6 | 
N[C@@H](Cc1c[nH]cn1)C(=O)N1Cc2ccccc2C[C@H]1C(=O)O (H-His-[Tic]-OH) |  |  | 324 | 684 | 670 | 521 | 21.78 |  |  |  | 
N[C@@H](CCC(=O)O)C(=O)N1Cc2ccccc2C[C@H]1C(=O)O (H-Glu-[Tic]-OH) |  |  | 494 | 589 | 544 | 298 | 20.87 |  |  |  | 
N[C@@H](CC(=O)O)C(=O)N1Cc2ccccc2C[C@H]1C(=O)O (H-Asp-[Tic]-OH) |  |  | 345 | 902 | 383 | 369 | 20.3 |  |  |  | 
O=C(O)[C@@H]1Cc2ccccc2CN1 |  |  | 552 | 882 | 960 | 452 | 26.88 |  |  |  | 21.52
NCCCC[C@H](N)C(=O)N1Cc2ccccc2C[C@H]1C(=O)O (H-Lys-[Tic]-OH) |  |  | 323 | 829 | 472 | 344 | 21.31 |  |  |  | 
CC(C)C[C@H](N)C(=O)N1Cc2ccccc2C[C@H]1C(=O)O (H-Leu-[Tic]-OH) |  |  | 336 | 730 | 892 | 238 | 19.12 |  |  |  | 
O=C(O)[C@@H]1Cc2c([nH]c3ccccc23)CN1 [CYCLOMETHYLTRYPTOPHAN] |  |  | 3320 | 3290 | 3180 | 3430 |  |  |  |  | 
CSCC[C@H](N)C(=O)N1Cc2ccccc2C[C@H]1C(=O)O (H-Met-[Tic]-OH) |  |  | 265 | 607 | 409 | 430 | 19.56 |  |  |  | 
N[C@@H](Cc1ccc(O)cc1)C(=O)N1Cc2ccccc2C[C@H]1C(=O)O (H-Tyr-[Tic]-OH) |  |  | 327 | 738 | 668 | 526 | 20.92 |  |  |  | 
N[C@@H](Cc1c[nH]c2ccccc12)C(=O)N1Cc2ccccc2C[C@H]1C(=O)O (H-Trp-[Tic]-OH) |  |  | 194 | 720 | 422 | 572 | 19.47 |  |  |  | 
CC[C@H](C)[C@H](N)C(=O)N1Cc2ccccc2C[C@H]1C(=O)O (H-Ile-[Tic]-OH) |  |  | 315 | 674 | 831 | 465 | 21.14 |  |  |  | 
NC(=O)CC[C@H](N)C(=O)N1Cc2ccccc2C[C@H]1C(=O)O (H-Gln-[Tic]-OH) |  |  | 302 | 555 | 392 | 351 | 21.3 |  |  |  | 
N=C(N)NCCC[C@H](N)C(=O)N1Cc2ccccc2C[C@H]1C(=O)O (H-Arg-[Tic]-OH) |  |  | 210 | 565 | 517 | 217 | 20.06 |  |  |  | 
CC(C)[C@H](N)C(=O)N1Cc2ccccc2C[C@H]1C(=O)O (H-Val-[Tic]-OH) |  |  | 389 | 653 | 632 | 666 | 20.12 |  |  |  | 
NCC(=O)N1Cc2ccccc2C[C@H]1C(=O)O (H-Gly-[Tic]-OH) |  |  | 365 | 761 | 875 | 423 | 21.17 |  |  |  | 
C[C@H](N)C(=O)N1Cc2ccccc2C[C@H]1C(=O)O (H-Ala-[Tic]-OH) |  |  | 651 | 741 | 945 | 440 | 20.3 |  |  |  | 
NC(=O)C[C@H](N)C(=O)N1Cc2ccccc2C[C@H]1C(=O)O (H-Asn-[Tic]-OH) |  |  | 534 | 495 | 360 | 407 | 22.66 |  |  |  | 
N[C@@H](Cc1ccccc1)C(=O)N1Cc2ccccc2C[C@H]1C(=O)O (H-Phe-[Tic]-OH) |  |  | 370 | 851 | 527 | 573 | 22.23 |  |  |  | 

— ChEMBL document CHEMBL1142506, “(3S)-N-(L-Aminoacyl)-1,2,3,4-tetrahydroisoquinolines, a class of novel antithrombotic agents: synthesis, bioassay, 3D QSAR, and ADME analysis” (Bioorg Med Chem, 2008)
